Test results: paper PMC12495087 (ESMO Open, 2025)

Experiment: phase I study BOS172738-01: safety and tolerability
Assay type: in vivo, human
Procedure, shortened: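 Patients received at least one dose of oral drug given once daily in 28-day cycles. Part A escalated 10–150 mg, by accelerated titration (dose doubling) and then 3+3 Fibonacci steps; part B used 75 mg. AEs were graded by CTCAE v4.03 from first dose to 31 days after last dose. DLTs counted in cycle 1. Missing causality was scored as related and missing grade as grade 3.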

[1] = any causality and grade, overall n = 117
[2] = overall total, n = 117, listed as BOS
[3] = part A, all dose levels, n = 67

COc1cc2cc(-c3ccc(CC(=O)Nc4cc(C(C)(C)C(F)(F)F)no4)cn3)cnc2cc1OC [BOS172738]
grade ≥3 TEAE of either hypertension or liver enzyme elevations (BOS172738-treated patients): 2% | Any TEAE (all pooled 75 mg, n = 70): 70 (100) n (%) | Any TEAE leading to BOS discontinuation (all pooled 75 mg, n = 70): 13 (19) n (%) | Any TEAE leading to BOS dose interruption (all pooled 75 mg, n = 70): 46 (66) n (%) | Any TEAE leading to BOS dose reduction (all pooled 75 mg, n = 70): 14 (20) n (%) | Any TEAE leading to study discontinuation (all pooled 75 mg, n = 70): 9 (13) n (%) | Any TEAE related to BOS leading to BOS discontinuation (all pooled 75 mg, n = 70): 6 (9) n (%) | Any TEAE related to BOS leading to study discontinuation (all pooled 75 mg, n = 70): 2 (3) n (%) | Any TEAE resulting in death (all pooled 75 mg, n = 70): 3 (4) n (%) | Any TEAE, grade ≥3 (all pooled 75 mg, n = 70): 57 (81) n (%) | Serious TEAEs related to BOS (all pooled 75 mg, n = 70): 4 (6) n (%) | Serious TEAEs, any (all pooled 75 mg, n = 70): 35 (50) n (%) | TEAE related to BOS, CTCAE grade ≥3: Anemia (all pooled 75 mg, n = 70): 4 (6) n (%) | TEAE related to BOS, CTCAE grade ≥3: Asthenia (all pooled 75 mg, n = 70): 1 (1) n (%) | TEAE related to BOS, CTCAE grade ≥3: Blood creatinine phosphokinase increased (all pooled 75 mg, n = 70): 14 (20) n (%) | TEAE related to BOS, CTCAE grade ≥3: Diarrhea (all pooled 75 mg, n = 70): 1 (1) n (%) | TEAE related to BOS, CTCAE grade ≥3: Hypophosphatemia (all pooled 75 mg, n = 70): 4 (6) n (%) | TEAE related to BOS, CTCAE grade ≥3: Lymphopenia (all pooled 75 mg, n = 70): 2 (3) n (%) | TEAE related to BOS, CTCAE grade ≥3: Muscular weakness (all pooled 75 mg, n = 70): 1 (1) n (%) | TEAE related to BOS, CTCAE grade ≥3: Myositis (all pooled 75 mg, n = 70): 0 n (%) | TEAE related to BOS, CTCAE grade ≥3: Neutropenia (all pooled 75 mg, n = 70): 2 (3) n (%) | TEAE related to BOS, CTCAE grade ≥3: Neutrophil count decreased (all pooled 75 mg, n = 70): 9 (13) n (%) | TEAE related to BOS, any (all pooled 75 mg, n = 70): 57 (81) n (%) | TEAE related to BOS, grade ≥3 (all pooled 75 mg, n = 70): 34 (49) n (%) | TEAE: anemia [1]: 46 (39%) n (%) | TEAE: aspartate aminotransferase increased [1]: 48 (41%) n (%) | TEAE: blood creatine phosphokinase increased [1]: 72 (62%) n (%) | TEAE: constipation [1]: 30 (26%) n (%) | TEAE: diarrhea [1]: 41 (35%) n (%) | TEAE: dyspnea [1]: 34 (29%) n (%) | TEAE: facial edema [1]: 31 (26%) n (%) | TEAE: fatigue [1]: 33 (28%) n (%) | TEAE: hypophosphatemia [1]: 31 (26%) n (%) | treatment discontinued due to TEAEs (final data cut-off, 117 patients): 20% | myositis leading to dose interruption (in total): 6% | severity of BOS172738-related TEAEs (in vivo): mostly grade 1-2 | TEAE resulting in death: dyspnea (overall): 2% | patients discontinued from the study due to BOS172738-related TEAEs (overall): 4% | deaths considered related to BOS172738 (overall n = 117): None | serious TEAE related to BOS172738: muscular weakness (overall n = 117): 3 (3%) n (%) | serious TEAE related to BOS172738: myositis (overall n = 117): 2 (2%) n (%) | serious TEAE: anemia (overall n = 117): 4 (3%) n (%) | serious TEAE: dyspnea (overall n = 117): 8 (7%) n (%) | serious TEAE: pneumonia (overall n = 117): 7 (6%) n (%) | Any TEAE (overall total, n = 117): 117 (100) n (%) | Any TEAE leading to BOS discontinuation (overall total, n = 117): 30 (26%) n (%) | Any TEAE leading to BOS dose interruption (overall total, n = 117): 78 (67%) n (%) | Any TEAE leading to study discontinuation (overall total, n = 117): 18 (15) n (%) | Any TEAE related to BOS leading to BOS discontinuation (overall total, n = 117): 16 (14%) n (%) | Any TEAE related to BOS leading to study discontinuation (overall total, n = 117): 5 (4) n (%) | Any TEAE resulting in death (overall total, n = 117): 11 (9%) n (%) | Any TEAE, grade ≥3 (overall total, n = 117): 98 (84%) n (%) | Serious TEAEs related to BOS (overall total, n = 117): 16 (14%) n (%) | Serious TEAEs, any (overall total, n = 117): 67 (57%) n (%) | TEAE related to BOS, CTCAE grade ≥3: Anemia (overall total, n = 117): 10 (9%) n (%) | TEAE related to BOS, CTCAE grade ≥3: Asthenia (overall total, n = 117): 2 (2) n (%) | TEAE related to BOS, CTCAE grade ≥3: Blood creatinine phosphokinase increased (overall total, n = 117): 29 (25%) n (%) | TEAE related to BOS, CTCAE grade ≥3: Diarrhea (overall total, n = 117): 3 (3) n (%) | TEAE related to BOS, CTCAE grade ≥3: Hypophosphatemia (overall total, n = 117): 6 (5) n (%) | TEAE related to BOS, CTCAE grade ≥3: Lymphopenia (overall total, n = 117): 3 (3) n (%) | TEAE related to BOS, CTCAE grade ≥3: Muscular weakness (overall total, n = 117): 3 (3) n (%) | TEAE related to BOS, CTCAE grade ≥3: Myositis (overall total, n = 117): 2 (2) n (%) | TEAE related to BOS, CTCAE grade ≥3: Neutropenia (overall total, n = 117): 4 (3) n (%) | TEAE related to BOS, CTCAE grade ≥3: Neutrophil count decreased (overall total, n = 117): 12 (10%) n (%) | TEAE related to BOS, any (overall total, n = 117): 99 (85%) n (%) | TEAE related to BOS, grade ≥3 (overall total, n = 117): 63 (54%) n (%) | Any TEAE leading to BOS discontinuation [2]: 30 (26) n (%) | Any TEAE leading to BOS dose interruption [2]: 78 (67) n (%) | Any TEAE leading to BOS dose reduction [2]: 29 (25) n (%) | Any TEAE related to BOS leading to BOS discontinuation [2]: 16 (14) n (%) | Any TEAE resulting in death [2]: 11 (9) n (%) | Any TEAE, grade ≥3 [2]: 98 (84) n (%) | Serious TEAEs, any [2]: 67 (57) n (%) | TEAE related to BOS, CTCAE grade ≥3: Anemia [2]: 10 (9) n (%) | TEAE related to BOS, CTCAE grade ≥3: Blood creatinine phosphokinase increased [2]: 29 (25) n (%) | TEAE related to BOS, CTCAE grade ≥3: Neutrophil count decreased [2]: 12 (10) n (%) | TEAE related to BOS, any [2]: 99 (85) n (%) | TEAE related to BOS, grade ≥3 [2]: 63 (54) n (%) | DLT event (one patient) (part A, 75 mg cohort): blood creatine phosphokinase increased | DLT event (one patient) (part A, 100 mg cohort): muscle weakness and blood creatine phosphokinase increased | DLT event (one patient) (part A, 150 mg cohort): capillary leak syndrome | maximum tolerated dose (MTD) (part A, 10-150 mg orally once daily): not reached | patients with dose-limiting toxicities (part A, 10-150 mg orally once daily, cycle 1): three | Any TEAE [3]: 67 (100) n (%) | Any TEAE leading to BOS discontinuation [3]: 23 (34) n (%) | Any TEAE leading to BOS dose interruption [3]: 45 (67) n (%) | Any TEAE leading to BOS dose reduction [3]: 19 (28) n (%) | Any TEAE leading to study discontinuation [3]: 11 (16) n (%) | Any TEAE related to BOS leading to BOS discontinuation [3]: 14 (21) n (%) | Any TEAE related to BOS leading to study discontinuation [3]: 4 (6) n (%) | Any TEAE resulting in death [3]: 9 (13) n (%) | Any TEAE, grade ≥3 [3]: 57 (85) n (%) | Serious TEAEs related to BOS [3]: 12 (18) n (%) | Serious TEAEs, any [3]: 39 (58) n (%) | TEAE related to BOS, CTCAE grade ≥3: Anemia [3]: 7 (10) n (%) | TEAE related to BOS, CTCAE grade ≥3: Asthenia [3]: 2 (3) n (%) | TEAE related to BOS, CTCAE grade ≥3: Blood creatinine phosphokinase increased [3]: 19 (28) n (%) | TEAE related to BOS, CTCAE grade ≥3: Diarrhea [3]: 3 (4) n (%) | TEAE related to BOS, CTCAE grade ≥3: Hypophosphatemia [3]: 3 (4) n (%) | TEAE related to BOS, CTCAE grade ≥3: Lymphopenia [3]: 1 (1) n (%) | TEAE related to BOS, CTCAE grade ≥3: Muscular weakness [3]: 3 (4) n (%) | TEAE related to BOS, CTCAE grade ≥3: Myositis [3]: 2 (3) n (%) | TEAE related to BOS, CTCAE grade ≥3: Neutropenia [3]: 4 (6) n (%) | TEAE related to BOS, CTCAE grade ≥3: Neutrophil count decreased [3]: 5 (7) n (%)
